From ChEMBL document CHEMBL3425405, “Discovery of Small Molecules for Up-Regulating the Translation of Antiamyloidogenic Secretase, a Disintegrin and Metalloproteinase 10 (ADAM10), by Binding to the G-Quadruplex-Forming Sequence in the 5' Untranslated Region (UTR) of Its mRNA” (J Med Chem, 2015) come the findings set out here.

The source made the active and inactive calls. The calls are words filed in the database; no cut-off is given here.

Data set [1] concerns HEK293. Description: Reduction in Abeta40 protein production in APP expressing HEK cells at 0.75 uM after 48 hrs by ELISA method. The arrangement: scale not given: the % may be the effect or the level left. The format is functional, Homo sapiens. In outline: (§1)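 HEK-APP cells treated 48 h with increasing compound concentrations (0.75, 1, 1.5 μM). Secreted Aβ40 in equal amounts of conditioned medium quantified by sandwich ELISA. Values expressed relative to blank control; mean ± SD of three independent experiments.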
(In general: ELISA stands for enzyme-linked immunosorbent assay.)

Data set [2] deals with HEK293. Nature of the data set: Reduction in Abeta40 protein production in APP expressing HEK cells at 0.5 to 1.5 uM after 48 hrs by ELISA method. The format is functional, cell-based. The following applies: Homo sapiens. The gist of the method: as §1
Data set [3] concerns HeLa. Nature of the data set: Binding affinity to ADAM10 5'-UTR RNA QGRS (unknown origin) transfected in human HeLa cells assessed as increase in ADAM10 translation efficiency at 0.5 uM after 24 hrs by Renilla/firefly dual luciferase reporter assay. In kind it is cell-based. The gist of the method:
(§2)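 HeLa cells transfected with 0.8 μg 5′UTR-Wt or 5′UTR-Mut dual-luciferase plasmid. After 12 h, incubated 24 h with 0, 0.5, 1 or 2.5 μM compound. Renilla luciferase normalized to firefly and expressed relative to the ligand-free control; mean ± SD of three independent experiments, each in triplicate.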
(Reporter assays use an easily measured gene product as a stand-in for the process of interest.)

Data set [4] relates to HeLa. Nature of the data set: Binding affinity to N-Ras RNA QGRS (unknown origin) transfected in human HeLa cells assessed as increase in ADAM10 translation efficiency at 2.5 uM after 24 hrs by Renilla/firefly dual luciferase reporter assay. In kind it is cell-based. In outline: (§3)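 HeLa cells carrying luciferase reporter plasmids with the N-Ras, Bcl-2 or VEGF 5′-UTR quadruplex (or its mutant) treated with compound up to 2.5 μM for 24 h. Renilla/firefly luciferase activity then measured.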

Data set [5] in a line: Binding affinity to ADAM10 A10-mutant RNA QGRS (unknown origin) by surface plasmon resonance method. (SPR reads the build-up and loss of mass on a sensor chip optically.)
For data set [6], the system named is HeLa. Description: Binding affinity to Bcl-2 RNA QGRS (unknown origin) transfected in human HeLa cells assessed as increase in ADAM10 translation efficiency at 2.5 uM after 24 hrs by Renilla/firefly dual luciferase reporter assay. The format is cell-based. The gist of the method:
as §3

The subject of data set [7] is HeLa. Nature of the data set: Binding affinity to ADAM10 5'-UTR mutant RNA QGRS (unknown origin) transfected in human HeLa cells assessed as increase in luciferase mRNA expression at 0.5 to 2.5 uM after 24 hrs by RT-PCR method. In kind it is cell-based.
In data set [8] the test system is HEK-APP. Nature of the data set: Binding affinity to ADAM10 A10-RNA QGRS (unknown origin) transfected in HEK-APP cells assessed as increase in ADAM10 protein expression at 0.5 uM after 48 hrs by Western blotting method. The format is cell-based. In outline: (§4)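 HEK-APP cells (DMEM, 10% FBS, 2 mM glutamine, 0.2 mg/mL G418) treated with 0, 0.5, 0.75, 1 or 1.5 μM compound for 48 h. Lysates in Tris/NaCl/EDTA/1% Triton buffer immunoblotted for ADAM10, APP and β-actin; conditioned medium blotted for sAPPα. Signal by densitometry, normalized to β-actin, relative to blank control; mean ± SD, three independent experiments.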

Data set [9] deals with HEK293. Nature of the data set: Effect on APP protein expression in APP expressing HEK cells at 0.5 to 1.5 uM after 48 hrs by Western blotting method. In kind it is functional, cell-based. The following applies: Homo sapiens. The gist of the method:
as §4

The nature of data set [10]: Binding affinity to 5'-end biotinylated ADAM10 A10-mutant RNA QGRS (unknown origin) by surface plasmon resonance assay method. In outline: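 SPR with 5′-biotinylated A10-RNA-Wt or A10-RNA-Mut immobilized on a neutravidin chip in running buffer (50 mM Tris-HCl pH 7.5, 100 mM KCl). Ligand serial dilutions in running buffer injected at 20 μL/min for association, then dissociation. Chip regenerated with 50 mM NaOH between runs.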

The test system of data set [11] is HeLa. Nature of the data set: Binding affinity to ADAM10 5'-UTR RNA QGRS (unknown origin) transfected in human HeLa cells assessed as increase in luciferase mRNA expression at 0.5 to 2.5 uM after 24 hrs by RT-PCR method. In kind it is cell-based.
The subject of data set [12] is HeLa. Nature of the data set: Binding affinity to ADAM10 A10-RNA QGRS (unknown origin) transfected in human HeLa cells assessed as increase in ADAM10 translation efficiency at 0.5 uM after 24 hrs by Renilla/firefly dual luciferase reporter assay. In kind it is cell-based. In outline: (§5)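 HeLa cells transfected with 0.8 μg A10-Wt, A10-Mut or A10-Del plasmid (G-quadruplex motif upstream of Renilla in psiCHECK-2). Screening: 24 h at a single 2 μM concentration. Follow-up: plasmid for 12 h, then 0, 0.5, 1 or 2.5 μM for 24 h. Renilla normalized to firefly, relative to untreated control; mean ± SD of three independent measurements.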

Data set [13] deals with HeLa. Description: Binding affinity to ADAM10 A10-mutant RNA QGRS (unknown origin) transfected in human HeLa cells assessed as increase in ADAM10 translation efficiency at 0.5 to 2.5 uM after 24 hrs by Renilla/firefly dual luciferase reporter assay. The format is cell-based. The gist of the method: as §5
The subject of data set [14] is HeLa. Description: Binding affinity to ADAM10 A10-RNA QGRS (unknown origin) transfected in human HeLa cells assessed as increase in ADAM10 translation efficiency at 1 uM after 24 hrs by Renilla/firefly dual luciferase reporter assay. In kind it is cell-based. The gist of the method: as §5
In data set [15] the test system is HEK-APP. Description: Binding affinity to ADAM10 A10-RNA QGRS (unknown origin) transfected in HEK-APP cells assessed as change in ADAM10 mRNA expression at 0.5 to 1.5 uM after 48 hrs by RT-PCR method. The format is cell-based. In outline: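 HEK-APP cells cultured 48 h with 0, 0.5, 0.75, 1 or 1.5 μM compound. Total RNA isolated and ADAM10 mRNA measured by RT-PCR, normalized to β-actin.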

A short description of data set [16]: Effect on secondary structure of ADAM10 A10-RNA QGRS (unknown origin) by CD spectroscopy.
A short description of data set [17]: Binding affinity to ADAM10 A10-RNA QGRS (unknown origin) assessed as increase in RNA-ligand complexes at 0.5 to 10 fold excess compound level by native gel electrophoresis method. The gist of the method: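 A10-RNA-Wt labeled with Cy3/Cy5 folded in 100 mM KCl, 10 mM Tris-HCl, 0.1 mM EDTA (pH 7.5): 95 °C for 5 min, then cooled to room temperature over 90 min. RNA (2 μM) incubated 5 min at room temperature in the dark with 0, 0.5, 1, 5 or 10-fold excess compound. Run on native 16% polyacrylamide gel at 4 °C.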

The subject of data set [18] is HeLa. Nature of the data set: Binding affinity to ADAM10 5'-UTR mutant RNA QGRS (unknown origin) transfected in human HeLa cells assessed as increase in ADAM10 translation efficiency at 0.5 uM after 24 hrs by Renilla/firefly dual luciferase reporter assay. In kind it is cell-based. The gist of the method:
as §2

In data set [19] the test system is HeLa. Description: Toxicity against human HeLa cells assessed as effect on cell number at 0.5 to 2.5 uM after 24 hrs. In kind it is cell-based. In outline: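 HeLa cells inspected for cell number and morphology before the luciferase read-out, after reporter-plasmid transfection and 24 h exposure to 0, 0.5, 1 or 2.5 μM compound.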

In the case of `CCn1c2ccccc2c2cc(/C=C/c3cc(N4CCN(C)CC4)c4ccccc4[n+]3C)ccc21.[I-]`, the Activity is 7.7% with HEK293 [1]; “Dose-dependent effect” in the data set on HEK293 [2]; 9.7% in the data set with HeLa [3]; 20% with HeLa [4]; 20% in the data set on HeLa [6]; 20.2% in the data set with HEK-APP [8]. In addition, the Activity was 14.1% in the data set with HeLa [12], 46.9% with HeLa [14] and “Non-toxic” with HeLa [19]. Moreover, in data set [5], the Kd was found to be 700 mM. The outcome (in the data set on HeLa [7]; in the data set on HEK293 [9]; in data set [10]; with HeLa [11]; in the data set on HeLa [13]; with HEK-APP [15]) was inactive. Also, the outcome (in [16]; in the data set with HeLa [18]) was inactive. Also, in data set [17], the outcome was Active.

As usually defined, the Kd is a measure of binding affinity in units of concentration.
